Experimental data from ChEMBL document CHEMBL1148608, “Correlation of antifungal activity with fungal phospholipase inhibition using a series of bisquaternary ammonium salts” (J Med Chem, 2006).
≈ marks a conversion by molar mass, not a printed value. Calls of active or inactive are those of the source. No cut-off for these calls is given here.

How the values were obtained:
[1] = system: Cryptococcus neoformans; experiment: Antifungal activity against Cryptococcus neoformans ATCC 90112; assay type: functional
[2] = system: Candida albicans; experiment: Antifungal activity against Candida albicans ATCC 10231; assay type: functional
[3] = biological target: T1, Phospholipase B (Cryptococcus neoformans, UniProt Q9P8P2); experiment: Inhibition of Cryptococcus neoformans H99 PLB1activity
T1 sequence (Q9P8P2 whole entry): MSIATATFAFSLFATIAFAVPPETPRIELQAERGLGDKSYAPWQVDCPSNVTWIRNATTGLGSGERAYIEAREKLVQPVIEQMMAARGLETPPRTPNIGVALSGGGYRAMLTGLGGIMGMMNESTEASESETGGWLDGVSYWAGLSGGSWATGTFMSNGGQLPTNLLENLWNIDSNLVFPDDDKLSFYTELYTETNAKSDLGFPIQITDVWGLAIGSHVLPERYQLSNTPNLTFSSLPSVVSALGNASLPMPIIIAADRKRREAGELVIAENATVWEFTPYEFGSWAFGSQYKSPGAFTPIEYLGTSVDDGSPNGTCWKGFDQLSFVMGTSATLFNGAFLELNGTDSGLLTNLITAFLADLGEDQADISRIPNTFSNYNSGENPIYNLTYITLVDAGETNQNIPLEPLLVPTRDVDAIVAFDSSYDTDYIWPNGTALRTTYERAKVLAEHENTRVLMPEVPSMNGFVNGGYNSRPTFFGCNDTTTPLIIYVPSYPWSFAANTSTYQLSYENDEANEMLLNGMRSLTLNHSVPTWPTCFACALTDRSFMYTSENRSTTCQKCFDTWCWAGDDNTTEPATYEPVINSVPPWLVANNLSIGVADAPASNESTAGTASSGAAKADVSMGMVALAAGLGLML
Procedure, shortened: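 Secreted enzyme from C. neoformans var. grubii H99 grown 72 h on SDA at 30 °C; cells washed and held 24 h at 37 °C in imidazole buffer pH 5.5, and the cell-free supernatant was used. Radiometric assay at 37 °C, pH 4.0 imidazole acetate, with 1 µg protein, 800 µM DPPC plus [14C]DPPC, for 22 min. Lipids were separated by TLC. Compounds at 0.25–250 µM in triplicate, with inhibition relative to the inhibitor-free control.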

[4] = biological target: Phospholipase A2, major isoenzyme (Sus scrofa) (UniProt P00592); experiment: Inhibition of porcine pancreatic PLA2 activity at 250 uM
Phospholipase A2, major isoenzyme (Sus scrofa), sequence (P00592 23-146 limits assumed): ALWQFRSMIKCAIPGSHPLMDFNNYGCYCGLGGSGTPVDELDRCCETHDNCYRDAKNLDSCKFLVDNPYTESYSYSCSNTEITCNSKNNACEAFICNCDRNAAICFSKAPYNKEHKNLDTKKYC
Procedure, shortened: (§1)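 Porcine pancreatic PLA2 was diluted in 10 mM Tris/HCl with 10 mM CaCl2, pH 8.2. It was run in the same radiometric assay as the fungal enzyme at 37 °C, using 800 µM DPPC with [14C]DPPC, for a 1 h reaction. Compounds were tested at 250, 25, 2.5 and 0.25 µM final, and inhibition was relative to the inhibitor-free control.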

[5] = biological target: Phospholipase A2, major isoenzyme (Sus scrofa) (UniProt P00592); experiment: Inhibition of porcine pancreatic PLA2 activity at 25 uM and below; procedure, shortened: as §1
[6] = system: Aspergillus flavus; experiment: Antifungal activity against Aspergillus flavus ATCC 204 304; assay type: functional
[7] = system: Lomentospora prolificans; experiment: Antifungal activity against Scedosporium prolificans 1-003-040; assay type: functional
[8] = system: Scedosporium boydii; experiment: Antifungal activity against Scedosporium apiospermum 1-003-056; assay type: functional
[9] = system: Aspergillus fumigatus; experiment: Antifungal activity against Aspergillus fumigatus ATCC 204 305; assay type: functional
[10] = system: Aspergillus terreus; experiment: Antifungal activity against Aspergillus terreus ATCC 03-232-378; assay type: functional
[11] = system: Fusarium solani; experiment: Antifungal activity against Fusarium solani 04-132-4207; assay type: functional
[12] = system: RBCs; experiment: Hemolytic activity as a measure of cytotoxicity against human red blood cells at 350 uM; assay type: functional, Erythrocyte
[13] = system: RBCs; experiment: Hemolytic activity as a measure of cytotoxicity against human red blood cells at 175 uM; assay type: functional, Erythrocyte
[14] = system: RBCs; experiment: Hemolytic activity as a measure of cytotoxicity against human red blood cells at 87.5 uM; assay type: functional, Erythrocyte
[15] = system: RBCs; experiment: Hemolytic activity as a measure of cytotoxicity against human red blood cells at 35 uM; assay type: functional, Erythrocyte
[16] = system: RBCs; experiment: Hemolytic activity as a measure of cytotoxicity against human red blood cells at 3.5 uM; assay type: functional, Erythrocyte
[17] = Cryptococcus neoformans, ATCC 90112, read-out: MIC
[18] = Candida albicans, ATCC 10231, read-out: MIC

Row | Structure (SMILES) | MIC [1, 17] [µM] | MIC [2, 18] [µM] | IC50 [3] [µM] | Activity [12] [%] | Activity [13] [%] | Activity [14] [%] | Activity [15] [%] | Activity [16] [%] | also measured
1 | C[N+]1(CCCCCCCCCCCC[N+]2(C)CCCC2)CCCC1 | 175 | 175 | > 250 | – | – | – | – | – | –
2 | CCCCCCCC[N+](CCCCCCCC)(CCCCCCCC)CCCCCCCCCCCC[N+](CCCCCCCC)(CCCCCCCC)CCCCCCCC | 35 | 100 | > 250 | – | – | – | – | – | –
3 | CCCCCC[N+](CCCCCC)(CCCCCC)CCCCCCCCCCCC[N+](CCCCCC)(CCCCCC)CCCCCC | 17.5 | 8.8 | 7.5 | – | – | – | – | – | inhibition [4]: 90%; inhibition [5]: inactive
4 | CCCC[N+](CCCC)(CCCC)CCCCCCCCCCCC[N+](CCCC)(CCCC)CCCC.[Cl-].[Cl-] | – | – | 10 | 100 | 5 | 0 | 0 | 0 | MIC [6]: 22 µM; MIC [7]: 5.5 µM; MIC [8]: 2.8 µM; MIC [1]: 2.2 µM; MIC [2]: 5.5 µM; MIC [9]: 11 µM; MIC [10]: 5.5 µM; MIC [11]: 5.5 µM
5 | C[N+](C)(C)CCCCCCCCCC[N+](C)(C)C.[Br-].[Br-] [DECAMETHONIUM BROMIDE] | ≥ 350 | ≥ 350 | > 250 | 0 | 0 | 0 | 0 | 0 | –
6 | C(CCCCCC[N+]12CCC(CC1)CC2)CCCCC[N+]12CCC(CC1)CC2 | 350 | ≥ 350 | > 250 | – | – | – | – | – | –
7 | CCCC[P+](CCCC)(CCCC)CCCCCCCCCCCC[P+](CCCC)(CCCC)CCCC.[Br-].[Br-] | 2.5 | 8.8 | > 25 | 15 | 0 | 0 | 0 | 0 | –
8 | C[N+](C)(C)CCCCCCCCCCCC[N+](C)(C)C.[Br-].[Br-] | 175 | 175 | > 250 | 0 | 0 | 0 | 0 | 0 | inhibition [4]: inactive; inhibition [5]: inactive
9 | CC(C)CC[N+](CCCCCCCCCCCC[N+](CCC(C)C)(CCC(C)C)CCC(C)C)(CCC(C)C)CCC(C)C.[Cl-].[Cl-] | 4.4 | 2.2 | > 7.5 | 100 | 30 | 4 | 0 | 0 | inhibition [4]: 90%; inhibition [5]: inactive
10 | CCCC[N+](CCCC)(CCCC)CCCCCCCCCCCC[N+](CCCC)(CCCC)CCCC [listing 1 of 2 here] | – | – | – | – | – | – | – | – | inhibition [4]: 90%; inhibition [5]: inactive
11 | C[N+]1(CCCCCCCCCCCC[N+]2(C)CCOCC2)CCOCC1 | 44 | 88 | > 250 | – | – | – | – | – | –
12 | CCCCC[N+](CCCCC)(CCCCC)CCCCCCCCCCCC[N+](CCCCC)(CCCCC)CCCCC.[Br-].[Br-] | 5.5 | 5.5 | 3.5 | 100 | 5 | 0 | 0 | 0 | inhibition [4]: 90%; inhibition [5]: inactive
13 | CCC[N+](CCC)(CCC)CCCCCCCCCCCC[N+](CCC)(CCC)CCC | 5.5 | 10 | 7 | – | – | – | – | – | –
14 | C[C@@H]1[C@H](O)[C@@H](C)/C=C/C=C/C=C/C=C/C=C/C=C/C=C/[C@H](O[C@@H]2O[C@H](C)[C@@H](O)[C@H](N)[C@@H]2O)C[C@@H]2O[C@](O)(C[C@@H](O)C[C@@H](O)[C@H](O)CC[C@@H](O)C[C@@H](O)CC(=O)O[C@H]1C)C[C@H](O)[C@H]2C(=O)O [AMPHOTERICIN B] | 0.54 (≈ 0.499 µg/mL) | 0.54 (≈ 0.499 µg/mL) | – | – | – | – | – | – | MIC [6]: 0.54 µM (≈ 0.499 µg/mL); MIC [7]: 4.3 µM (≈ 3.97 µg/mL); MIC [8]: 0.54 µM (≈ 0.499 µg/mL); MIC [9]: 0.54 µM (≈ 0.499 µg/mL); MIC [10]: 1.1 µM (≈ 1.02 µg/mL); MIC [11]: 0.27 µM (≈ 0.25 µg/mL)
15 | CCCC[N+]1(CCCCCCCCCCCC[N+]2(CCCC)CCCC2)CCCC1.[Cl-].[Cl-] | 88 | 88 | > 250 | 0 | 0 | 0 | 0 | 0 | –
16 | CCCC[N+](CCCC)(CCCC)CCCCCCCCCCCC[N+](CCCC)(CCCC)CCCC [listing 2 of 2 here] | 2.2 | 5.5 | – | – | – | – | – | – | –
17 | CC[N+](CC)(CC)CCCCCCCCCCCC[N+](CC)(CC)CC | 11 | 22 | > 250 | – | – | – | – | – | –
